The source made the active and inactive calls. The rule behind the calls is not given here.
Assays:
Escherichia coli [1] = experiment: Inhibition of Escherichia coli beta-glucuronidase in Balb/cJ mouse feces using pNPG as substrate at 3 mg/kg, po for 5 days measured on day 5 post last dose after 1 hr; format: organism-based
How it was run: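 Mice gavaged with inhibitor at 3 mg/kg/day or DDW for 5 days. Fresh feces homogenized 1:9 w/v in assay buffer, mixed with assay buffer and 20 mM pNPG (stock), incubated 37 °C for 1 h, centrifuged, quenched with 2 N NaOH, and pNP read at OD405; n = 6; two-tailed t test.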

Escherichia coli [2] = experiment: Inhibition of N-terminal His-tagged Escherichia coli beta-glucuronidase expressed in Escherichia coli BL21 (DE3) assessed as residual activity using pNPG as substrate at 10 uM preincubated for 30 mins followed by substrate addition measured after 1 hr relative to control
How it was run: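 Purified E. coli βG (20 ng) preincubated with 10 μM compound for 30 min at 37 °C in PBS pH 7.5 with 10% DMSO and 0.05% BSA. pNPG (20 mM stock) then added for 1 h, quenched with 2 N NaOH, and read at OD405. Result given as % activity versus a 10% DMSO control; n = 3.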

[3] = test system: Escherichia coli BL21(DE3); experiment: Inhibition of beta-glucuronidase in Escherichia coli BL21 (DE3) using pNPG as substrate at 50 uM preincubated for 30 mins followed by substrate addition measured after 1 hr relative to control
How it was run: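 BL21(DE3) E. coli grown overnight and diluted to OD600 0.1 in LB. Cells treated with compound (50, 10 or 2 μM) for 30 min at 37 °C, then pNPG (40 mM stock) added for 1 h. Cells pelleted at 6000g; supernatant quenched with NaOH and read at OD405. Activity given as % of a 1% DMSO control.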

beta-glucuronidase = biological target: T1, beta-glucuronidase (Homo sapiens, UniProt P08236); experiment: Inhibition of N-terminal His-tagged human beta-glucuronidase expressed in Escherichia coli BL21 (DE3) assessed as residual activity using pNPG as substrate at 10 uM preincubated for 30 mins followed by substrate addition measured after 1 hr relative to control; conditions: probe pNPG, read-out: Activity
T1 sequence (P08236 whole entry): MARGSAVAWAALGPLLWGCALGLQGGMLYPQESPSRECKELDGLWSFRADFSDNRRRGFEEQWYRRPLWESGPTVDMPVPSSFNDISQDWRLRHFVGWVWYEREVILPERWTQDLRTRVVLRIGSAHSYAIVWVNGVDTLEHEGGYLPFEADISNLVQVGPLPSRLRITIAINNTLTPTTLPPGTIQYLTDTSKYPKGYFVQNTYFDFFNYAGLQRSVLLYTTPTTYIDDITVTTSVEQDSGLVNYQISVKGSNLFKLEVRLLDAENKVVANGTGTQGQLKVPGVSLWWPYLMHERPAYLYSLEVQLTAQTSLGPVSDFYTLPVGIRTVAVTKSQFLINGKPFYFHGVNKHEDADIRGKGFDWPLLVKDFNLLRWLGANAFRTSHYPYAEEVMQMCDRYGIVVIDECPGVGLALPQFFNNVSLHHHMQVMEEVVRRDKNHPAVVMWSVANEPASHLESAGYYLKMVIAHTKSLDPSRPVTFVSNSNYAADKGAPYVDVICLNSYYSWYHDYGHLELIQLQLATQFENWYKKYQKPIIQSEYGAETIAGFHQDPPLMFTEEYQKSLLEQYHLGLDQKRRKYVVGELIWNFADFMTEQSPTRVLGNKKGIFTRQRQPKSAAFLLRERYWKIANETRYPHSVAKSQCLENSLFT

[4] = Inhibition of N-terminal His-tagged Escherichia coli beta-glucuronidase expressed in Escherichia coli BL21 (DE3) using pNPG as substrate preincubated for 30 mins followed by substrate addition measured after 1 hr
How it was run: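 Purified E. coli βG (20 ng) preincubated 30 min at 37 °C with compound (0.64–10 000 nM) in PBS pH 7.5 containing 10% DMSO and 0.05% BSA. pNPG (20 mM stock) then added for 1 h, quenched with 2 N NaOH, and pNP read at 405 nm. IC50 derived from a four-parameter curve fit; SD of n = 3.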

Escherichia coli [5] = experiment: Toxicity against Escherichia coli BL21(DE3) assessed as effect on cell growth at 100 uM after 6 hrs
How it was run: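 BL21(DE3) E. coli (diluted to OD600 0.1 in LB after overnight growth) incubated with compound at a final 100 μM, shaking at 37 °C for 6 h. Growth measured by OD600; viability given as % of the untreated control.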

Escherichia coli [6] = experiment: Inhibition of intestinal Escherichia coli beta-glucuronidase in Balb/cJ mouse using FDGIcU as substrate at 3 mg/kg, po for 5 days measured on day 5 post last dose 120 mins after probe administration; format: organism-based
How it was run: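 BALB/cJ mice were gavaged with inhibitor at 3 mg/kg/day or DDW (200 μL) for 5 days. FDGlcU probe (500 μg/100 μL) given orally 30 min after the fifth dose. Intestinal fluorescein imaged in vivo 120 min after the probe (ex 490/em 525 nm) and quantified as average radiance; n = 6; two-tailed t test.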

Mus musculus [7] = experiment: Protection against CPT-11 induced intestinal toxicity in Balb/cJ mouse assessed as reduction in intestinal tissue damage at 3 mg/kg/day, po starting from 2 days before 50 mg/kg/day, ip CPT-11 administration for 10 consecutive days by hematoxylin and eosin staining based method; format: functional, organism-based
How it was run: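 Inhibitor given orally to BALB/cJ mice at 3 mg/kg/day in DDW (200 μL/day for controls), starting 2 days before CPT-11. CPT-11 50 mg/kg or saline given ip for 10 consecutive days. Jejunum, ileum and colon sections then H&E-stained and examined for villus and crypt destruction; 3–5 mice per group.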

Mus musculus [8] = experiment: Effect on systemic metabolism of CPT-11 in mouse CT26 cells transplanted Balb/cJ mouse assessed as effect on CPT-11-induced weight loss at 3 mg/kg/day administered via oral gavage for 18 days starting from 2 days before 50 mg/kg/day, ip CPT-11 dosing from day 2 measured every other day up to 18 days; format: functional, organism-based
How it was run: (§1)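 CT26 tumour-bearing BALB/c mice (cells inoculated day −8). Inhibitor given orally at 3 mg/kg/day in DDW (dosing solution 0.3 mg/mL) from day −2 onward. Daily ip CPT-11 50 mg/kg or saline from day 0. Tumour growth, body weight and diarrhea score (0 solid to 3 watery with severe perianal staining) recorded every other day; severity distribution on day 18. n = 6 mice/group; two-way ANOVA.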

Escherichia coli [9] = experiment: Inhibition of N-terminal His-tagged Escherichia coli beta-glucuronidase expressed in Escherichia coli BL21 (DE3) using pNPG as substrate at 10 uM at pH 5.5
How it was run: (§2)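 Purified E. coli βG assay at 10 μM compound, with PBS replaced by Na2HPO4 (0.2 M)/citric acid (0.1 M) buffer mixtures at each pH. Enzyme preincubated with compound 30 min at 37 °C, then pNPG added for 1 h; NaOH-quenched pNP read at 405 nm. Activity given relative to a 10% DMSO control at the same pH; n = 3.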

Escherichia coli [10] = experiment: Inhibition of N-terminal His-tagged Escherichia coli beta-glucuronidase expressed in Escherichia coli BL21 (DE3) using pNPG as substrate at 10 uM at pH 7.5; how it was run: as §2
Escherichia coli [11] = experiment: Inhibition of N-terminal His-tagged Escherichia coli beta-glucuronidase expressed in Escherichia coli BL21 (DE3) using pNPG as substrate at 10 uM at pH 6.0; how it was run: as §2
CT26 = experiment: Effect on CPT-11 induced antitumor activity against mouse CT26 cells transplanted in Balb/cJ mouse assessed as reduction in tumor volume at 3 mg/kg/day administered via oral gavage for 18 days starting from 2 days before 50 mg/kg/day, ip CPT-11 dosing from day 2 measured every other day up to 18 days; format: functional, organism-based; how it was run: as §1
Escherichia coli [12] = experiment: Inhibition of N-terminal His-tagged Escherichia coli beta-glucuronidase expressed in Escherichia coli BL21 (DE3) using pNPG as substrate at 10 uM at pH 6.5; how it was run: as §2
Mus musculus [13] = experiment: Protection against CPT-11 induced intestinal toxicity in Balb/cJ mouse transplanted with mouse CT26 cells assessed as reduction in diarrhea level at 3 mg/kg/day administered via oral gavage for 18 days starting from 2 days before 50 mg/kg/day, ip CPT-11 dosing from day 2 measured every other day up to 18 days; format: functional; parameters: scale not given: the % may be the effect or the level left; how it was run: as §1

Compound | inhibition (Escherichia coli [1]) | Activity (Escherichia coli [2]) [%] | inhibition [3] [%] | activity at 1 h, 10 µM (beta-glucuronidase) [%] | IC50 [4] [nM] | Activity (Escherichia coli [5]) | inhibition (Escherichia coli [6]) [%] | Activity (Mus musculus [7]) | Activity (Mus musculus [8]) | inhibition (Escherichia coli [9]) [%] | inhibition (Escherichia coli [10]) [%] | inhibition (Escherichia coli [11]) [%] | Activity (CT26) | inhibition (Escherichia coli [12]) [%] | Activity (Mus musculus [13]) [%]
Cc1ccc(Nc2nc3ccccc3c3[nH]nc(N)c23)cc1 | Active | 4.78 | > 80 | 100 | 37.3 | Non-Toxic | 40 |  |  |  |  |  |  |  | 
Nc1n[nH]c2c1c(Nc1ccc(F)cc1)nc1ccccc12 | Active | 5.59 | > 80 | 101 | 136 | Non-Toxic | 75 | Active | inactive | 50 | 90 | 80 | inactive | 90 | 50

— ChEMBL document CHEMBL4024760, “Specific Inhibition of Bacterial β-Glucuronidase by Pyrazolo[4,3-c]quinoline Derivatives via a pH-Dependent Manner To Suppress Chemotherapy-Induced Intestinal Toxicity” (J Med Chem, 2017)
